High-throughput results as filed in PubChem.
In the library only some 29% were active in any assay of this set; here they are far more common.
CYP2C19 activ – human CYP2C19 activators, primary screen, biochemical, luminescence; activation factor at 5 µM; 96,000 tested, under 10 active; AID 1025, 2008; recombinant CYP2C19, luciferin-H EGE luminescence; active compounds read high; 0 = fully inhibited enzyme, 1 = untreated enzyme;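 active = activation factor of at least 2 at 5 µM in the primary screen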;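 note: 0 = wells with 2.5 mM tranylcypromine and 1 = vehicle-only wells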
CYP2C19 inhib – blockers of cytochrome P450 2C19 activity – biochemical, luminescence, ADME assay, primary screen; AID 778, 2007; P33261; inhibition, % at 5 µM; CYP2C19 Supersomes, luciferin-H EGE luminescence, 30 min; hit rate 21% among 96,000;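 active = CYP2C19 inhibition above a set limit at 5 µM in the primary screen, cut at about 50% in these data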;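 note: plate controls were negative control wells for no effect and 2.5 mM tranylcypromine positive control for full effect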
tolC growth inh – growth inhibitors of E. coli tolC mutant, primary screen, strain BW25113 ΔtolC::kan, 384-well; AID 573, 2007; growth inhibition, % at 10 µM (by protocol); OD615; hit rate 2.2% among 65,000;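 active = growth inhibition at or above a cutoff equal to the mean over every tested compound plus 3 SD, cut at about 60% in these data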;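 note: growth measured after 20 h incubation at 37 °C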
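Test system: E. coli BW25113 ΔtolC::kan bacteria | Medium: Kanamycin-containing LB broth (50 µg/mL) | Dosing: One dose of 10 µM final | Times: 20 h incubation with compound, 37 °C | Detection: Optical density read at 615 nm | Read-out basis: Percent growth inhibition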
CYP2C9 act – human CYP2C9 activators, primary screen, biochemical, luminescence | hit rate 1.4% among 96,000 | activation factor at 5 µM | recombinant CYP2C9, luciferin-H conversion; active compounds read high; factor 1 = untreated enzyme, 0 = blocked | AID 1024, 2008;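 active = activation factor of 2 or more for CYP2C9 at a 5 µM dose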;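 note: 0 = sulfaphenazole-blocked wells and 1 = vehicle-only wells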
Target sequence (P11712 whole entry, looked up): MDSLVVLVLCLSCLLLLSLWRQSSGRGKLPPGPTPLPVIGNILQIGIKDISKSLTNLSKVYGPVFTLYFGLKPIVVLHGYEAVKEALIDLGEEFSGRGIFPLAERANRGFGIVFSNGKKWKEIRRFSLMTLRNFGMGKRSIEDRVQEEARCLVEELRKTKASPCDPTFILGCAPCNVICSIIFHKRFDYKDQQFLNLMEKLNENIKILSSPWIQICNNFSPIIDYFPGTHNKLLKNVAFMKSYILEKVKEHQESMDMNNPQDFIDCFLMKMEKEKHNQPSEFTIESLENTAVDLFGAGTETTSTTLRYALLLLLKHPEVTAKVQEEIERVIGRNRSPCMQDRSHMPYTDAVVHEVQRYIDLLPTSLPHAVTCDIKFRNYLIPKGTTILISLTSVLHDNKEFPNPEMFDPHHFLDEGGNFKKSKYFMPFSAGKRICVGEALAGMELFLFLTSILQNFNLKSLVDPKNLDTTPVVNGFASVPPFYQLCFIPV
E coli WT exp – growth inhibitors of wild-type E. coli, primary screen, strain BW25113, expanded library, OD600; AID 710, 2007; hit rate 0.15% among 98,000; growth inhibition, % at 100 µM; OD600 absorbance;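 active = growth inhibition above about 50% at one test dose, limit read from the data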;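 note: growth measured after 20 h incubation at 37 °C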
CYP2C9 inhib – blockers of cytochrome P450 2C9 activity – biochemical, luminescence, ADME assay, primary screen | P11712 | CYP2C9 Supersomes, luciferin-H conversion | inhibition, % at 5 µM | hit rate 20% among 96,000;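 active = blocking of liver enzyme CYP2C9 beyond about 50% at 5 µM, limit read from the data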
An asterisk follows results filed as active.

Screening CCN(CC)S(=O)(=O)c1ccc(C2CNC(=O)C2)cc1 (stereo unspecified) returned CYP2C19 activ 1.2, CYP2C19 inhib -19, tolC growth inh -11, CYP2C9 act 0.9, E coli WT exp 5 and CYP2C9 inhib 10.
`COCCCNS(=O)(=O)c1ccccc1` gave CYP2C19 activ 0.6, CYP2C19 inhib 38, tolC growth inh -10, CYP2C9 act 1, E coli WT exp 0 and CYP2C9 inhib 1.
`CCn1c(CCCNC(=O)c2cccs2)nc2ccccc21` gave CYP2C19 activ 0.2, CYP2C19 inhib 76*, tolC growth inh 1, CYP2C9 act 1.6, E coli WT exp 0 and CYP2C9 inhib -59.
Screening C=CCn1c(=O)c2ccccc2n2c(SC(C)C(=O)Nc3nc(-c4ccccc4)cs3)nnc12 (stereo unspecified) returned tolC growth inh 7 and E coli WT exp -6.
Screening O=C(C1CCCN(Cc2ccccc2Br)C1)N1CCCCC1 (stereo unspecified) returned CYP2C19 activ 0.9, CYP2C19 inhib 7, tolC growth inh 0, CYP2C9 act 0.7, E coli WT exp 2 and CYP2C9 inhib 28.
Screening CCCCN(CCCC)Cc1cc2ccccc2c2c1COC2 returned CYP2C19 activ 1, CYP2C19 inhib 4, CYP2C9 act 0.7, E coli WT exp -1 and CYP2C9 inhib 29.
`COc1cccc(-n2sc3c(c2=S)-c2cc(OC)ccc2NC3(C)C)c1` gave CYP2C19 activ 0.9, CYP2C19 inhib 12, CYP2C9 act 0.3, E coli WT exp -10 and CYP2C9 inhib 69*.
`CSCC[C@H](NC(=O)OC(C)(C)C)c1nnc(SCc2cccc(F)c2)o1` gave CYP2C19 activ 0.2, CYP2C19 inhib 80*, tolC growth inh 29, CYP2C9 act 0.3, E coli WT exp -6 and CYP2C9 inhib 69*.
For O=C(c1ccccc1)c1ccc(C(=O)N2CCN(c3ccc(F)cc3)CC2)o1 the results were CYP2C19 activ 0.1, CYP2C19 inhib 89*, tolC growth inh 55, CYP2C9 act 0.2, E coli WT exp -16 and CYP2C9 inhib 81*.
COC(=O)CSCC(=O)Nc1cc2c(cc1C(C)=O)OCO2 was read as CYP2C19 activ 0.9, CYP2C19 inhib 11, tolC growth inh 18, CYP2C9 act 1, E coli WT exp -2 and CYP2C9 inhib 2.
Screening Cc1ccnc(N2C(=O)OC(C)(C)C2(C)O)c1 (stereo unspecified) returned CYP2C19 activ 0.9, CYP2C19 inhib 10, tolC growth inh -20, CYP2C9 act 0.8, E coli WT exp -6 and CYP2C9 inhib 17.
`COc1ccc(CNC(=O)c2csc(Cc3ccc(OC)cc3)n2)cc1` gave CYP2C19 activ 0.5, CYP2C19 inhib 49, CYP2C9 act 0.3, E coli WT exp -17 and CYP2C9 inhib 67*.
For CC(=O)C1=C(C)NC(SCC(=O)c2ccccc2)=C(C#N)C1c1ccco1 (stereo unspecified) the results were CYP2C19 activ 0, CYP2C19 inhib 99*, tolC growth inh 26, CYP2C9 act 0.1, E coli WT exp -12 and CYP2C9 inhib 93*.
CCC(=O)c1cc(-c2nc3ccccc3n2C)n(C)c1 was read as CYP2C19 activ 0.4, CYP2C19 inhib 56*, tolC growth inh -7, CYP2C9 act 0.3, E coli WT exp 5 and CYP2C9 inhib 65*.
`Cc1cc(NC(=O)CSc2nnc(Cn3c(=O)sc4ccccc43)n2-c2ccccc2C)no1` gave tolC growth inh 15 and E coli WT exp -5.
Screening CCOC(=O)N1CCN(C(=O)Cc2ccc(Cl)cc2)CC1 returned CYP2C19 activ 0.5, CYP2C19 inhib 54*, tolC growth inh 2, CYP2C9 act 0.4, E coli WT exp -4 and CYP2C9 inhib 64*.
`O=c1cc(C(F)(F)C(F)F)oc2ccccc12` gave CYP2C19 activ 1.2, CYP2C19 inhib -19, CYP2C9 act 0.9, E coli WT exp 4 and CYP2C9 inhib 11.
For COCCCNC(=O)c1ccc(Cn2c(=O)c3ccccc3n(Cc3ccccc3C)c2=O)cc1 the results were CYP2C19 activ 0.2, CYP2C19 inhib 78*, CYP2C9 act 0.2, E coli WT exp -8 and CYP2C9 inhib 80*.
Screening CS(=O)(=O)N1CCN(c2ccccc2NC(=O)c2cccnc2)CC1 returned CYP2C19 activ 1, CYP2C19 inhib 3, tolC growth inh -5, CYP2C9 act 1, E coli WT exp -3 and CYP2C9 inhib -2.
C=CCc1c(C)nc(SC)nc1Nc1ccc(C)cc1 was read as CYP2C19 activ 0.9, CYP2C19 inhib 6, CYP2C9 act 0.9, E coli WT exp -10 and CYP2C9 inhib 5.
`Cc1nn(C(C)C(=O)NNC(=S)Nc2ccc(Cl)cc2)c(C)c1[N+](=O)[O-]` (stereo unspecified) gave CYP2C19 activ 1, CYP2C19 inhib 0, CYP2C9 act 0.4, E coli WT exp 6 and CYP2C9 inhib 64*.
For Cc1cc(C)c2[nH]c(=O)c(C(c3nnnn3CC3CCCO3)N3CCCC(C)C3)cc2c1 (stereo unspecified) the results were CYP2C19 activ 0.7, CYP2C19 inhib 34, tolC growth inh 62*, CYP2C9 act 0.8, E coli WT exp -4 and CYP2C9 inhib 21.
For Cc1onc(-c2c(F)cccc2Cl)c1C(=O)Nc1nc2ccccc2[nH]1 the results were CYP2C19 activ 0.4, CYP2C19 inhib 57*, CYP2C9 act 0.1, E coli WT exp -2 and CYP2C9 inhib 93*.
`COC(=O)c1ccc2c(=O)n(CCN3CCOCC3)c(SCC(=O)C(C)(C)C)nc2c1` gave CYP2C19 activ 1, CYP2C19 inhib 5, CYP2C9 act 0.6, E coli WT exp 3 and CYP2C9 inhib 41.
O=C(c1cc2nc3c(c(C(F)(F)F)n2n1)CCc1ccccc1-3)N1CCN2CCCC2C1 (stereo unspecified) was read as tolC growth inh 12.
Screening CCOc1cc(NC(=S)Nc2ccccc2)c(OCC)cc1NC(=O)c1ccccc1 returned CYP2C19 activ 1.1, CYP2C19 inhib -6, CYP2C9 act 1, E coli WT exp -14 and CYP2C9 inhib 4.
For NCCN1CCN(CCN)CC1 the results were CYP2C19 activ 1.1, CYP2C19 inhib -15, tolC growth inh -17, CYP2C9 act 0.9, E coli WT exp 3 and CYP2C9 inhib 7.
